The results in this text go back to ChEMBL document CHEMBL1142458, “Computational structure-activity relationship analysis of non-peptide inducers of macrophage tumor necrosis factor-alpha production” (Bioorg Med Chem, 2008).

Data set [1] relates to J774.A1. The data set is described as follows: Stimulation of TNFalpha production in mouse J774.A1 cells at 50 uM after 24 hrs by ELISA relative to untreated control. Format: functional. The essentials: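 Murine J774.A1 macrophages grown in DMEM with 10% heat-inactivated FBS and 10 mM HEPES at 37°C under 5% CO2, detached by scraping. Plated at 2×10^5 cells/well in medium with 3% FBS and exposed 24 hr to compound, DMSO vehicle or LPS. Supernatant TNF-α measured by murine ELISA against a standard curve. Reported as fold-increase over DMSO control.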
(An ELISA detects its analyte on a solid surface through an enzyme-linked reagent.)

Data set [2] has as its system J774.A1. Description: Cytotoxicity against mouse J774.A1 cells assessed as effect on cell viability at <=50 uM after 24 hrs. It is filed as cell-based. The note with it: j774.a1, 24 h.

Calls of active or inactive are those of the source. No rule for the calls is given here. Where only a bound is given, the exact number is not on record here.

On to `O=C(N/N=C/c1ccc(-c2ccc(Cl)c([N+](=O)[O-])c2)o1)c1ccc2c(c1)OCO2`, for which the outcome in data set [1] was inactive. Consider `Cc1ccc(C(=O)N/N=C/c2ccc(-c3ccc(Cl)c(Cl)c3)o2)cn1`, for which the result in data set [1] was inactive. Moreover, in data set [2], the Activity result is reported as “Non-toxic”.

For the molecule `O=C(N/N=C/c1ccc(-c2ccc([N+](=O)[O-])cc2Cl)o1)c1ccc2c(c1)OCO2`, in data set [1], the “fold change (FC)” value came to 35. For `O=C(N/N=C/c1ccco1)c1ccccc1`, the outcome in data set [1] was inactive. Take `CC(C)N1C(=O)/C(=N\NC(=O)c2ccc3c(c2)OCO3)c2ccccc21`: the result in data set [1] was inactive. For `O=C(N/N=C/c1ccc(-c2cccc(C(F)(F)F)c2)o1)c1ccc([N+](=O)[O-])cc1`, in data set [1], the “fold change (FC)” value is listed as less than 5. In the case of `O=C(N/N=C/c1ccc(Br)o1)c1ccccc1`, in data set [1], the outcome was inactive. With `O=C(N/N=C1\C(=O)N(Cc2cccc3ccccc23)c2ccccc21)c1ccc2c(c1)OCO2`, the result in data set [1] was inactive. Consider `O=C(N/N=C/c1ccc(-c2ccc(Cl)c(Cl)c2)o1)c1ccccc1O`, for which the result in data set [1] was inactive. On to `CCOc1cc(/C=N\NC(=O)c2ccc3c(c2)OCO3)ccc1OC(=O)c1ccc(Br)cc1`, for which, in data set [1], the “fold change (FC)” value is given as less than 5. For the molecule `O=C(N/N=C/c1cc(Br)c(Br)o1)c1ccc2c(c1)OCO2`, the “fold change (FC)” value in data set [1] was less than 5.

Turning to `Cc1ccc(C(=O)N/N=C/c2ccc(-c3ccc(Cl)cc3Cl)o2)cn1`, the result in data set [1] was inactive. The Activity result in data set [2] was “Non-toxic”.

For `O=C(N/N=C/c1ccc(-c2ccc(Cl)cc2)o1)c1cncc(Br)c1`, the “fold change (FC)” value in data set [1] is on record as 25. In data set [2], the Activity entry is given as “Non-toxic”.

In the case of `O=C(N/N=C/c1ccco1)c1cccc(F)c1`, in data set [1], the outcome was inactive.

Take `O=C(/C=C/c1ccco1)Oc1cccc(/C=N/NC(=O)c2ccc3c(c2)OCO3)c1`: the outcome in data set [1] was inactive.

Consider `O=C(N/N=C/c1ccco1)c1ccc(Br)cc1O`, for which, in data set [1], the outcome was inactive. In the case of `Cc1ccc(C(=O)N/N=C/c2ccc(-c3cccc(Br)c3)o2)cn1`, the outcome in data set [1] was inactive. In addition, the Activity entry in data set [2] is “Non-toxic”.

For `O=C(N/N=C/c1ccc(-c2ccc(Cl)cc2Cl)o1)c1ccccc1[N+](=O)[O-]`, the outcome in data set [1] was inactive. Regarding `CN(C)c1ccc(/C=N\NC(=O)c2ccccc2O)cc1`, in data set [1], the result was inactive. For the molecule `O=C(N/N=C/c1cc(/N=N\c2cccc3ccccc23)ccc1O)c1ccc2c(c1)OCO2`, the result in data set [1] was inactive.

`O=C(N/N=C/c1ccco1)c1ccc(Cl)cc1Cl`: in data set [1], the result was inactive. `Cc1cc(C)n(Cc2ccc(C(=O)N/N=C/c3ccco3)cc2)n1`: in data set [1], the outcome was inactive.

With `Cc1ccc(C(=O)N/N=C/c2ccc(-c3cccc(Cl)c3Cl)o2)cn1`, in data set [1], the result was inactive. Besides, the Activity result in data set [2] is recorded as “Non-toxic”. As to `O=C(N/N=C/c1ccc(-c2cccc(Cl)c2)o1)c1cccnc1`, the “fold change (FC)” value in data set [1] was found to be 17. In data set [2], the Activity result is on record as “Non-toxic”. With `Cc1ccc(C(=O)N/N=C/c2ccc(-c3cc(Cl)ccc3Cl)o2)cn1`, the result in data set [1] was inactive. Besides, in data set [2], the Activity result is listed as “Non-toxic”. Regarding `O=C(/C=C\c1ccco1)Oc1ccc(/C=N\NC(=O)c2ccc3c(c2)OCO3)cc1`, in data set [1], the result was inactive. For `COc1cc(Br)ccc1C(=O)N/N=C/c1ccco1`, the outcome in data set [1] was inactive. For `O=C(N/N=C/c1ccc(-c2cccc(Cl)c2Cl)o1)c1cccnc1`, the result in data set [1] was inactive. For the same molecule, the Activity result in data set [2] was “Non-toxic”. Consider `COc1ccc(Cl)cc1/C=N/NC(=O)c1ccc2c(c1)OCCO2`, for which the result in data set [1] was inactive. With `CCc1ccc(C(=O)N/N=C/c2ccc(-c3ccc(C)c(Cl)c3)o2)nc1`, the result in data set [1] was inactive. Further, the Activity result in data set [2] was “Non-toxic”. On to `COc1cc(/C=N\NC(=O)c2ccc3c(c2)OCO3)ccc1OC(=O)c1ccco1`, for which the result in data set [1] was inactive.

With `COc1ccc(C(=O)N/N=C/c2ccc(-c3ccc(Cl)c(C(=O)O)c3)o2)cc1`, in data set [1], the outcome was inactive. For the molecule `O=C(N/N=C/c1ccc(-c2ccc(O)c(C(=O)O)c2)o1)c1cccnc1`, the result in data set [1] was inactive. Consider `COc1ccc(C(=O)N/N=C\c2ccc(N(C)C)cc2)cc1`, for which the outcome in data set [1] was inactive. `Cc1ccc(-c2ccc(/C=N/NC(=O)c3cccnc3)o2)cc1Cl`: the “fold change (FC)” value in data set [1] was 60. In data set [2], the Activity result was “Non-toxic”. For the molecule `O=C(N/N=C/c1ccc(-c2ccc(Cl)cc2)o1)c1cccnc1`, the “fold change (FC)” value in data set [1] came to 15. The Activity result in data set [2] is “Non-toxic”. Take `O=C(N/N=C/c1ccc(-c2ccc(Cl)cc2)o1)c1ccncc1`: in data set [1], the result was inactive. The Activity entry in data set [2] was “Non-toxic”. Take `O=C(N/N=C/c1ccc(-c2ccccc2Cl)o1)c1cccnc1`: the outcome in data set [1] was inactive. Further, in data set [2], the Activity entry is “Non-toxic”. Take `COc1cc(/C=N\NC(=O)c2cccc(C)c2O)ccc1OCc1ccccc1`: in data set [1], the outcome was inactive. Take `O=C(N/N=C/c1c(O)ccc2ccccc12)c1ccc2c(c1)OCO2`: the result in data set [1] was inactive. With `O=C(N/N=C/c1ccc(-c2cc(Cl)c(Cl)cc2Cl)o1)c1cccnc1`, the outcome in data set [1] was inactive. In addition, in data set [2], the Activity entry is recorded as “Non-toxic”. As to `O=C(N/N=C/c1ccc(-c2cccc(C(F)(F)F)c2)o1)c1cc(I)ccc1Cl`, the “fold change (FC)” value in data set [1] was less than 5. As for `O=C(N/N=C/c1ccc(-c2ccc([N+](=O)[O-])cc2)o1)c1cccc(O)c1`, in data set [1], the outcome was inactive. For `O=C(N/N=C/c1ccco1)c1cccnc1`, in data set [1], the result was inactive. With `O=C(N/N=C/c1ccc([N+](=O)[O-])o1)c1ccc(O)cc1O`, the result in data set [1] was inactive. In the case of `COc1ccccc1OCc1ccc(C(=O)N/N=C/c2ccco2)cc1`, the outcome in data set [1] was inactive.

Turning to `O=C(N/N=C/c1cc(Br)c(Br)o1)c1ccc2c(c1)OCCO2`, the outcome in data set [1] was inactive.

On to `O=C(N/N=C/c1ccc(-c2cc(Cl)ccc2Cl)o1)c1ccc([N+](=O)[O-])cc1`, for which the “fold change (FC)” value in data set [1] is less than 5. With `CN(C)c1ccc(/C=N\NC(=O)c2cccc(F)c2)cc1`, in data set [1], the result was inactive.

Consider `CN(C)c1ccc(/C=N\NC(=O)c2ccc([N+](=O)[O-])cc2)cc1`, for which the “fold change (FC)” value in data set [1] worked out at 25. `COc1ccc(/C(C)=N/NC(=O)c2ccc3c(c2)OCCO3)cc1[N+](=O)[O-]`: the outcome in data set [1] was inactive. Regarding `Cc1ccc(C(=O)N/N=C/c2ccc(-c3ccc(C)c(Cl)c3)o2)cn1`, the “fold change (FC)” value in data set [1] is given as 21. Moreover, in data set [2], the Activity entry was “Non-toxic”. On to `O=C(N/N=C/c1cc(/N=N\c2cccc(C(F)(F)F)c2)ccc1O)c1ccc2c(c1)OCO2`, for which the outcome in data set [1] was inactive. `COc1ccc(-c2ccc(/C=N/NC(=O)c3ccc([N+](=O)[O-])cc3)o2)cc1Cl`: in data set [1], the result was inactive.

In the case of `CC(C)(C)c1ccc(C(=O)N/N=C/c2ccc(-c3ccc([N+](=O)[O-])cc3)o2)cc1`, in data set [1], the result was inactive. In the case of `Cc1ccc(C(=O)N/N=C/c2ccc(-c3cccc(C(F)(F)F)c3)o2)cn1`, the “fold change (FC)” value in data set [1] is listed as less than 5. The same measure, in the same setting: in the case of `O=C(N/N=C/c1ccc(-c2ccc(Cl)c(Cl)c2)o1)c1ccc2c(c1)OCO2` it was less than 5. On to `Cc1ccc(-c2ccc(/C=N/NC(=O)c3ccncc3)o2)cc1Cl`, for which the “fold change (FC)” value in data set [1] is 50. In data set [2], the Activity result is listed as “Non-toxic”. Take `O=C(N/N=C/c1ccc(I)o1)c1ccccc1F`: in data set [1], the outcome was inactive.

Regarding `Cc1ccc(C(=O)N/N=C/c2ccc(-c3ccc(Cl)cc3)o2)cn1`, the outcome in data set [1] was inactive. The Activity result in data set [2] was “Non-toxic”.

Regarding `O=C(N/N=C/c1cc(Br)cc(I)c1O)c1ccc2c(c1)OCCO2`, in data set [1], the outcome was inactive. `Cc1ccc(C(=O)N/N=C/c2ccc(-c3cc(Cl)c(Cl)cc3Cl)o2)cn1`: the “fold change (FC)” value in data set [1] is less than 5. Take `Cc1ccc(C(=O)N/N=C/c2ccc(C)o2)cc1`: in data set [1], the outcome was inactive. In the case of `O=C(N/N=C/c1ccc(-c2cccc(Cl)c2)o1)c1ccc([N+](=O)[O-])cc1`, the outcome in data set [1] was inactive. Take `COc1cc(/C=N\NC(=O)c2ccc3c(c2)OCO3)ccc1OCc1ccccc1`: the “fold change (FC)” value in data set [1] is reported as 7.

In the case of `O=C(N/N=C/c1ccc(-c2cccc(Cl)c2Cl)o1)c1ccccc1`, the “fold change (FC)” value in data set [1] worked out at 8. Regarding `O=C(N/N=C/c1ccc(-c2cccc(C(F)(F)F)c2)o1)c1ccc(F)cc1`, the “fold change (FC)” value in data set [1] is on record as 35. In the case of `COc1ccc(/C=N/NC(=O)c2ccc3c(c2)OCO3)c(OC)c1`, the result in data set [1] was inactive.

For the molecule `O=C(N/N=C/c1ccc([N+](=O)[O-])o1)c1cc([N+](=O)[O-])cc([N+](=O)[O-])c1O`, the result in data set [1] was inactive. The same measure, in the same setting: in the case of `COc1ccc(Br)cc1C(=O)N/N=C/c1ccc(C)o1` it was “inactive”. Same read-out and setting: in the case of `CCN1C(=O)/C(=N\NC(=O)c2ccc3c(c2)OCO3)c2ccccc21` it was “inactive”; in that of `O=C(O)COc1ccccc1/C=N/NC(=O)c1ccc2c(c1)OCO2`, “inactive”.

On to `O=C(N/N=C/c1ccc(-c2cccc(Br)c2)o1)c1cccnc1`, for which the “fold change (FC)” value in data set [1] is given as 50.

With `O=C(N/N=C/c1ccc(-c2ccccc2Cl)o1)c1ccc(Cl)cc1Cl`, in data set [1], the “fold change (FC)” value is on record as less than 5. On to `CCOc1ncccc1C(=O)N/N=C/c1ccc([N+](=O)[O-])o1`, for which the outcome in data set [1] was inactive. On to `O=C(N/N=C/c1cc(Br)cc(Br)c1OC(=O)c1ccccc1)c1ccc2c(c1)OCO2`, for which, in data set [1], the “fold change (FC)” value is less than 5. For the molecule `C/C(=N\NC(=O)c1ccc2c(c1)OCO2)c1cccc([N+](=O)[O-])c1`, in data set [1], the outcome was inactive.

For `CN(C)c1ccc(/C=N/NC(=O)c2ccc3c(c2)OCO3)cc1`, the result in data set [1] was inactive. On to `O=C(N/N=C/c1ccc(-c2cccc(C(F)(F)F)c2)o1)c1ccc(Br)cc1`, for which the result in data set [1] was inactive.
